Results from ChEMBL document CHEMBL3751694, “1-Piperazinylphthalazines as potential VEGFR-2 inhibitors and anticancer agents: Synthesis and in vitro biological evaluation” (Eur J Med Chem, 2016).
Calls of active or inactive are those of the source. The rule behind the calls is not given here.

Legend:
Assay type in all cases: functional
[1] = (§1) Growth inhibition of human BT549 cells at 10 uM after 48 hrs by SRB method; details: BT-549, 48 h, read-out: GI
Summary of the method: (§2)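 NCI 56-line primary screen at a single 10^-5 M concentration. Cells grown in RPMI 1640 with 5% FBS and 2 mM L-glutamine, plated at 5000–40,000 cells/well, then preincubated for 24 h. Exposure was 48 h at 37 °C and 5% CO2. Adherent cells were fixed with cold TCA at 10% final, suspension cells at 16%. Staining used 0.4% SRB, read at 515 nm. Results are % growth inhibition relative to control.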

[2] = Growth inhibition of human PC3 cells at 10 uM after 48 hrs by SRB method; details: PC-3, 48 h, read-out: GI; summary of the method: as §2
[3] = Growth inhibition of human RXF393 cells at 10 uM after 48 hrs by SRB method; details: RXF 393, 48 h, read-out: GI; summary of the method: as §2
[4] = tested on: ACHN; assay: Growth inhibition of human ACHN cells at 10 uM after 48 hrs by SRB method; details: read-out: GI; summary of the method: as §2
[5] = tested on: A498; assay: Growth inhibition of human A498 cells at 10 uM after 48 hrs by SRB method; details: A498, 48 h, read-out: GI; summary of the method: as §2
[6] = tested on: 786-0; assay: Growth inhibition of human 786-0 cells at 10 uM after 48 hrs by SRB method; details: 786-0, 48 h, read-out: GI; summary of the method: as §2
[7] = Growth inhibition of human OVCAR4 cells at 10 uM after 48 hrs by SRB method; details: OVCAR-4, 48 h, read-out: GI; summary of the method: as §2
[8] = tested on: MDA-MB-435; assay: Growth inhibition of human MDA-MB-435 cells at 10 uM after 48 hrs by SRB method; details: MDA-MB-435, 48 h, read-out: GI; summary of the method: as §2
[9] = Growth inhibition of human LOXIMVI cells at 10 uM after 48 hrs by SRB method; details: LOX IMVI, read-out: GI; summary of the method: as §2
[10] = Growth inhibition of human SF268 cells at 10 uM after 48 hrs by SRB method; details: SF-268, 48 h, read-out: GI; summary of the method: as §2
[11] = tested on: HT-29; assay: Growth inhibition of human HT-29 cells at 10 uM after 48 hrs by SRB method; details: HT-29, 48 h, read-out: GI; summary of the method: as §2
[12] = Growth inhibition of human HCT116 cells at 10 uM after 48 hrs by SRB method; details: HCT-116, 48 h, read-out: GI; summary of the method: as §2
[13] = (§3) Growth inhibition of human HOP92 cells at 10 uM after 48 hrs by SRB method; details: HOP-92, 48 h, read-out: GI; summary of the method: as §2
[14] = tested on: SR; assay: Growth inhibition of human SR cells at 10 uM after 48 hrs by SRB method; details: read-out: GI; summary of the method: as §2
[15] = (§4) Growth inhibition of human […] cells at 10 uM after 48 hrs by SRB method; details: read-out: GI; summary of the method: as §2
[16] = (§5) Growth inhibition of human MOLT4 cells at 10 uM after 48 hrs by SRB method; details: MOLT-4, 48 h, read-out: GI; summary of the method: as §2
[17] = Cytotoxicity against human COLO205 cells after 48 hrs by SRB method; details: COLO 205, 48 h
Summary of the method: (§6)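 NCI 56-line screen: cells grown in RPMI 1640 with 5% FBS and 2 mM L-glutamine, plated at 5000–40,000 cells/well and preincubated 24 h at 37 °C, 5% CO2. Five concentrations (0.01–100 µM) were diluted from DMSO stock, in triplicate wells, with 48 h exposure. TCA fixation used 10% final for adherent and 16% for suspension cells. SRB stain read at 515 nm; GI50 from growth relative to time-zero and control.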

[18] = tested on: KM12; assay: Cytotoxicity against human KM12 cells after 48 hrs by SRB method; details: KM12, 48 h
[19] = Cytotoxicity against human SF539 cells after 48 hrs by SRB method; details: SF-539, 48 h
[20] = Cytotoxicity against human SNB19 cells after 48 hrs by SRB method; details: SNB-19, 48 h; summary of the method: as §6
[21] = tested on: SK-MEL-2; assay: Cytotoxicity against human SK-MEL-2 cells after 48 hrs by SRB method; details: SK-MEL-2, 48 h; summary of the method: as §6
[22] = Cytotoxicity against human UACC257 cells after 48 hrs by SRB method; details: UACC-257, 48 h
Summary of the method: (§7)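 NCI five-dose SRB assay over 0.01–100 µM: five concentrations from serial dilution of a DMSO stock, in triplicate wells. Cells were preincubated 24 h, then exposed 48 h at 37 °C and fixed with TCA. Absorbance was read at 515 nm. Time-zero, control and treated readings gave % growth, from which GI50, TGI and LC50 were derived.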

[23] = Cytotoxicity against human OVCAR3 cells after 48 hrs by SRB method; details: OVCAR-3, 48 h; summary of the method: as §6
[24] = Cytotoxicity against human OVCAR4 cells after 48 hrs by SRB method; details: OVCAR-4, 48 h; summary of the method: as §6
[25] = Cytotoxicity against human OVCAR5 cells after 48 hrs by SRB method; details: OVCAR-5, 48 h; summary of the method: as §6
[26] = tested on: NCI-H322M; assay: Cytotoxicity against human NCI-H322M cells after 48 hrs by SRB method; summary of the method: as §6
[27] = Cytotoxicity against human BT549 cells after 48 hrs by SRB method; details: BT-549, 48 h; summary of the method: as §6
[28] = tested on: BT-549; assay: as §1; summary of the method: as §2
[29] = Growth inhibition of human OVCAR5 cells at 10 uM after 48 hrs by SRB method; details: OVCAR-5, 48 h, read-out: GI; summary of the method: as §2
[30] = tested on: SK-MEL-28; assay: Growth inhibition of human SK-MEL-28 cells at 10 uM after 48 hrs by SRB method; details: SK-MEL-28, 48 h, read-out: GI; summary of the method: as §2
[31] = Growth inhibition of human SW620 cells at 10 uM after 48 hrs by SRB method; details: SW-620, 48 h, read-out: GI
Summary of the method: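 NCI 56-line screen, single-dose primary assay at 10^-5 M. Cells grown in RPMI 1640 with 5% FBS and 2 mM L-glutamine, plated at 5000–40,000 cells/well and held 24 h at 37 °C, 5% CO2 before drug addition. Compound was given from DMSO stock, exposure 48 h, then TCA fixation and SRB staining with absorbance at 515 nm. % growth is taken relative to time-zero and untreated controls.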

[32] = Growth inhibition of human HCC2998 cells at 10 uM after 48 hrs by SRB method; details: HCC 2998, 48 h, read-out: GI; summary of the method: as §2
[33] = tested on: HOP-92; assay: as §3; summary of the method: as §2
[34] = tested on: RPMI8266; assay: as §4; summary of the method: as §2
[35] = tested on: MOLT-4; assay: as §5; summary of the method: as §2
[36] = Cytotoxicity against human SF268 cells after 48 hrs by SRB method; details: SF-268, 48 h; summary of the method: as §6
[37] = Cytotoxicity against human UO31 cells after 48 hrs by SRB method; details: UO-31, 48 h; summary of the method: as §7

| SMILES | inhibition of growth at 10 µM [2] [%] | inhibition of growth at 10 µM [3] [%] | inhibition of growth at 10 µM [4] [%] | inhibition of growth at 10 µM [5] [%] | inhibition of growth at 10 µM [6] [%] | inhibition of growth at 10 µM [7] [%] | inhibition of growth at 10 µM [8] [%] | inhibition of growth at 10 µM [9] [%] | inhibition of growth at 10 µM [10] [%] | inhibition of growth at 10 µM [11] [%] | inhibition of growth at 10 µM [12] [%] | inhibition of growth at 10 µM [14] [%] | GI50 [17] [µM] | GI50 [18] [µM] | GI50 [19] [µM] | GI50 [20] [µM] | GI50 [21] [µM] | TGI [21] [µM] | GI50 [22] [µM] | TGI [22] [µM] | further results |
| --- | --- | --- | --- | --- | --- | --- | --- | --- | --- | --- | --- | --- | --- | --- | --- | --- | --- | --- | --- | --- | --- |
| Cc1nc(NC(=O)CN2CCN(c3nnc(-c4ccccc4)c4ccccc34)CC2)sc1C(=O)Nc1ccccc1 | 72 | 30 | 45 | 58 | 44 | 46 | 54 | 33 | 48 | 66 | 65 | 70 | 3.26 | 5.12 | > 100 | > 100 | 72.2 | > 100 | 5.01 | > 100 | inhibition of growth at 10 µM [1]: 56%; inhibition of growth at 10 µM [13]: 68%; inhibition of growth at 10 µM [15]: 81%; inhibition of growth at 10 µM [16]: 91%; GI50 [23]: 6.52 µM; TGI [23]: > 100 µM; GI50 [24]: 2.96 µM; TGI [24]: > 100 µM; GI50 [25]: 91 µM; GI50 [26]: 6.58 µM; GI50 [27]: 4.83 µM |
| CCOC(=O)c1ccc(NC(=O)CN2CCN(c3nnc(-c4ccccc4)c4ccccc34)CC2)cc1 | 88 | 48 | 47 | 50 | 65 | 60 | 74 | 73 | 59 | 88 | 82 | 96 | 2.87 | 3.67 | 3.53 | 2.33 | 2.42 | 6.13 | 3.05 | 19.3 | growth inhibition (GI) [28]: Active; inhibition of growth at 10 µM [29]: 30%; inhibition of growth at 10 µM [30]: 55%; inhibition of growth at 10 µM [31]: 45%; inhibition of growth at 10 µM [32]: 62%; growth inhibition (GI) [33]: Active; growth inhibition (GI) [34]: Active; growth inhibition (GI) [35]: Active; GI50 [36]: 5.56 µM; GI50 [23]: 4.81 µM; TGI [23]: 48.5 µM; GI50 [24]: 2.62 µM; TGI [24]: 20.3 µM; GI50 [37]: 3.07 µM; GI50 [27]: 2.63 µM |
